Active and inactive are the calls of the source. The calls are words filed in the database; no cut-off is given here. Where a SMILES comes first, the peptide text is derived from it. [ ]: non-standard residue; d: D form. NMeR = CN[C@@H](CCCNC(=N)N)C(=O)O; NMeS = CN[C@@H](CO)C(=O)O
Tests used:
[1] = Proteolytic stability of compound in human plasma assessed as protease-mediated degradation by measuring compound remaining at 200 uM incubated for 30 mins by UHPLC analysis; type: ADME, cell-free; settings: read-out: Stability
Method in brief: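 Compound (200 μM final, dissolved in water) incubated in human serum at 37 °C for 30 min. Samples every 5 min quenched 1:1 with 6% TCA and centrifuged. Supernatant analysed by UHPLC (UV 223 nm) for intact compound; cleavage sites identified by MS.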

[2] = Cytotoxicity in HEK293T cells assessed as cell viability at 100 uM incubated for 24 hrs by MTT assay relative to control; type: toxicity, cell-based, HEK-293T; settings: human, read-out: Activity
Method in brief: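 HEK293T cells grown in complete medium for 2 days, then the medium was replaced with compound at 1, 10, 25, 50 or 100 μM for 24 h. MTT was added, formazan dissolved in DMSO, and absorbance read at 570 nm. Mean of three biological replicates, compared with untreated control.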

HEK-293T [3] = test: Cytotoxicity in HEK293T cells assessed as cell viability at 1 to 10 uM incubated for 24 hrs by MTT assay relative to control; type: toxicity, cell-based; settings: human, dose 1-10 µM
Method in brief: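 HEK293T cells grown 2 days, then medium replaced with compound at 1, 10, 25, 50 or 100 μM for 24 h. MTT added, formazan dissolved in DMSO, absorbance read at 570 nm. Mean of three biological replicates vs control, one-way ANOVA.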

HEK-293T [4] = test: Cytotoxicity against HEK293T cells assessed as cell viability at 10 uM measured after 3 hrs by Hoechst 33342 staining based analysis; type: toxicity; settings: human
Method in brief: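 HEK293T cells in DMEM/10% FBS, seeded 3 × 10^4 per well and grown 48 h, then given 10 μM NBD-labelled modulators for 3 h. Hoechst 33342 added for the final 30 min. Cells washed with PBS and imaged by fluorescence microscopy (NBD and Hoechst channels). Three independent replicates.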

Primary cortical neuron = test: Activation of 20S proteasome in mouse Primary cortical neuron cells assessed as reduction in alpha-synuclein level at 2.5 uM incubated for 7 days; type: cell-based; settings: filed as activator, time 7.0 day
Method in brief: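 E16–E17 CD1 mouse cortical neurons cultured in Neurobasal A with B-27 and GlutaMAX. Treated at DIV7 with 2.5 μM activator for 7 days; lysed at DIV14, protein by BCA. α-Synuclein quantified by Simple Western Jess automated immunoblot with total-protein normalization. n = 3 biological replicates.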

[5] = Permeability of compound in PBS incubated for 22 hrs by PAMPA-BBB assay; type: ADME
Method in brief: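 PAMPA-BBB with a 2% porcine brain lipid membrane. Compounds were diluted from 10 mM aqueous stocks to 500 μM in 0.1 M PBS containing 5% DMSO and incubated 22 h at 37 °C with shaking at 250 rpm. Read-out was fluorescence after reaction with 0.02% fluorescamine (absorbance at 290 nm for propranolol). Pe calculated as linear permeation velocity. Three biological replicates.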

Hippocampal neuron [6] = test: Neuroprotective activity in mouse Hippocampal neuron cells assessed as increase in cell number at 0.5 to 5 uM pretreated with preformed fibrils followed by compound treatment measured after 7 days by DAPI staining/NeuN protein immunostaining analysis; type: functional, cell-based; settings: dose 0.5-5 µM, time 7.0 day
Hippocampal neuron [7] = test: Neuroprotective activity in mouse Hippocampal neuron cells assessed as decrease in Lewy body-like aggregates at 0.5 to 2.5 uM pretreated with alpha-synuclein followed by compound addition measured after 7 days by immunostaining analysis; type: functional, cell-based; settings: dose 0.5-2.5 µM, time 7.0 day
Method in brief: (§1)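 E16.0 mouse hippocampal neurons, 25,000 per well, poly-L-lysine coated, Neurobasal/B27. Day 8: sonicated mouse α-synuclein PFFs added (2.5 μg/mL final; PBS for controls). Modulator (0.5 or 2.5 μM) added 1 h later. Day 15: PFA fixation; immunostaining for pS129-αsyn and NeuN plus DAPI; automated imaging. 3 biological, 9–11 technical replicates.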

Hippocampal neuron [8] = test: Activation of 20S proteasome in mouse Hippocampal neuron cells assessed as reduction in alpha-synuclein aggregation measured after 7 days by DAPI staining based immunofluorescence analysis; type: cell-based; settings: filed as activator, dose 0.5-5 µM, time 7.0 day
Hippocampal neuron [9] = test: Neuroprotective activity in mouse Hippocampal neuron cells assessed as neuron viability at 0.5 to 2.5 uM pretreated with alpha-synuclein followed by compound addition measured after 7 days by immunostaining analysis; type: functional, cell-based; settings: dose 0.5-2.5 µM, time 7.0 day; method in brief: as §1
[10] = target: T1, 20S proteasome (Homo sapiens) (UniProt P49721+P20618+P28074+P28062+P28065+P28072+P25786+P25787+P25788+P25789+P28066+P60900+O14818+Q8TAA3+P40306+A5LHX3+P49720+P28070+Q99436); test: Activation of human 20S proteasome assessed as alpha-synuclein degradation by measuring residual activity at 10 uM by SDS-PAGE analysis relative to control; type: protein-complex assay; settings: filed as activator, time 1.5 hrs
[11] = target: T1, 20S proteasome (Homo sapiens); test: Activation of human 20S proteasome assessed as tau degradation at 10 uM by SDS-PAGE analysis relative to control; type: protein-complex assay; settings: filed as activator, time 1.5 hrs
[12] = target: T1, 20S proteasome (Homo sapiens); test: Activation of 20S proteasome chymotrypsin-like activity in HEK293T cell lysate using Suc-LLVY-AMC as substrate assessed as fold increase in activity at 5 uM by fluorescence based analysis relative to control; type: subcellular; settings: filed as activator
Method in brief: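 Chymotrypsin-like activity read with Suc-LLVY-AMC. 1 μM bortezomib as negative control. Fold activity vs vehicle control; at least three independent replicates, one-way ANOVA with Tukey.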

[13] = target: T1, 20S proteasome (Homo sapiens); test: Activation of human erythrocyte-derived 20S proteasome chymotrypsin-like activity using Suc-LLVY-AMC as substrate assessed as fold increase in activity at 1 uM measured every two mins for 60 mins by fluorescence based analysis relative to control; settings: filed as activator
Method in brief: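 h20S proteasome 0.002 mg/mL (2.8 nM) in 50 mM Tris/HCl pH 8.0, 2% DMSO final. Suc-LLVY-AMC 100 μM final. Modulators 1.0–50 μM (TAT/6R constructs 0.5–10 μM). AMC fluorescence ex 380/em 460 nm read every 2 min for 60 min at 37 °C. Activity relative to DMSO-treated latent proteasome (100%); ≥3 replicates.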

[14] = target: T1, 20S proteasome (Homo sapiens); test: Activation of human erythrocyte-derived 20S proteasome trypsin-like activity using Boc-LRR-AMC as substrate at 0.5 to 10 uM measured every two mins for 60 mins by fluorescence based analysis; settings: filed as activator, dose 0.5-10 µM
[15] = target: T1, 20S proteasome (Homo sapiens); test: Activation of human erythrocyte-derived 20S proteasome using Dabcyl-EDANS as FRET-type substrate at 1.0 to 50 uM measured every two mins for 60 mins by fluorescence based analysis; type: cell-based; settings: filed as activator, dose 1-50 µM
Method in brief: (§2)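 Latent human 20S proteasome (0.002 mg/mL, 2.8 nM) in 50 mM Tris/HCl pH 8.0 with 2% DMSO. AMC substrates at 100 μM final (ex 380/em 460 nm); Dabcyl-EDANS at 15 μM final (ex 335/em 493 nm). Modulators at 1.0–50 μM; TAT- or 6R-containing constructs at 0.5–10 μM. Read every 2 min for 60 min at 37 °C. Activity relative to DMSO-treated proteasome (100%). ≥3 independent replicates.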

[16] = target: T1, 20S proteasome (Homo sapiens); test: Activation of human erythrocyte-derived 20S proteasome chymotrypsin-like activity using Suc-LLVY-AMC as substrate at 1.0 to 50 uM measured every two mins for 60 mins by fluorescence based analysis; settings: filed as activator, dose 1-50 µM
[17] = target: T1, 20S proteasome (Homo sapiens); test: Activation of human erythrocyte-derived 20S proteasome using Dabcyl-EDANS as FRET-type substrate at higher concentration measured every two mins for 60 mins by fluorescence based analysis; type: cell-based; settings: filed as activator; method in brief: as §2
[18] = target: T1, 20S proteasome (Homo sapiens); test: Activation of human erythrocyte-derived 20S proteasome trypsin-like activity using Boc-LRR-AMC as substrate at 1.0 to 50 uM measured every two mins for 60 mins by fluorescence based analysis; settings: dose 1-50 µM
[19] = target: T1, 20S proteasome (Homo sapiens); test: Activation of human erythrocyte-derived 20S proteasome caspase-like activity using Z-LLE-AMC as substrate at 1.0 to 50 uM measured every two mins for 60 mins by fluorescence based analysis; settings: filed as activator, dose 1-50 µM; method in brief: as §2
[20] = Effect on secondary structure of drug in water at 2 mg/ml assessed as alpha-helical conformation by CD analysis; type: physicochemical; settings: buffer

SMILES	remaining at 0.5 h, 200 µM [1] [%]	Activity (HEK-293T [3])	Activity (HEK-293T [4])	Activity (Primary cortical neuron)	permeability [5]	Activity (Hippocampal neuron [6])	Activity (Hippocampal neuron [7])	Activity (Hippocampal neuron [9])	further results
C[C@@H](O)[C@H](NC(=O)[C@H](Cc1ccccc1)NC(=O)[C@H](Cc1ccc(O)cc1)NC(=O)CN(CCCCN)C(=O)[C@H](CCCNC(=N)N)NC(=O)[C@H](CCCNC(=N)N)NC(=O)[C@H](CCCNC(=N)N)NC(=O)[C@H](CCNC(=N)N)NC(=O)[C@H](CCCNC(=N)N)NC(=O)[C@@H](N)CCCNC(=N)N)C(=O)NCC(=O)N[C@@H](CO)C(=O)N[C@@H](CCCCN)C(=O)N[C@@H](CC(=O)O)C(=O)N[C@@H](Cc1c[nH]c2ccccc12)C(=O)N[C@@H](CCCNC(=N)N)C(=O)N[C@@H](CO)C(=O)N[C@@H](Cc1ccc(O)cc1)C(=O)N[C@@H](Cc1ccc(O)cc1)C(=O)N[C@@H](CO)C(=O)O	> 60	Non-toxic	Non-toxic	Active	Permeable	Active	Active	Active	viability at 24 h, 100 µM [2]: ~50%; Activity (Hippocampal neuron [8]): Dose-dependent-effect
C[C@@H](O)[C@H](NC(=O)[C@H](Cc1ccccc1)NC(=O)[C@H](Cc1ccc(O)cc1)NC(=O)CN(CCCCN)C(=O)[C@H](CCCNC(=N)N)NC(=O)[C@H](CCCNC(=N)N)NC(=O)[C@H](CCCNC(=N)N)NC(=O)[C@H](CCC(N)=O)NC(=O)[C@H](CCCNC(=N)N)NC(=O)[C@H](CCCNC(=N)N)NC(=O)[C@H](CCCCN)NC(=O)[C@H](CCCCN)NC(=O)[C@@H](N)CCCNC(=N)N)C(=O)NCC(=O)N[C@@H](CO)C(=O)N[C@@H](CCCCN)C(=O)N[C@@H](CC(=O)O)C(=O)N[C@@H](Cc1c[nH]c2ccccc12)C(=O)N[C@@H](CCCNC(=N)N)C(=O)N[C@@H](CO)C(=O)N[C@@H](Cc1ccc(O)cc1)C(=O)N[C@@H](Cc1ccc(O)cc1)C(=O)N[C@@H](CO)C(=O)O	> 60	Non-toxic	Non-toxic	Active	Permeable	Active	Active	Active	Activity [10]: < 40%; Activity [11]: > 90%; fold change (FC) [12]: 4; fold change (FC) [13]: 16; Activity [14]: Active
C[C@@H](O)[C@H](NC(=O)[C@H](Cc1ccccc1)NC(=O)[C@H](Cc1ccc(O)cc1)NC(=O)[C@@H](N)CCCCN)C(=O)NCC(=O)N[C@@H](CO)C(=O)N[C@@H](CCCCN)C(=O)N[C@@H](CC(=O)O)C(=O)N[C@@H](Cc1c[nH]c2ccccc12)C(=O)N(C)[C@@H](CCCNC(=N)N)C(=O)N(C)[C@@H](CO)C(=O)N[C@@H](Cc1ccc(O)cc1)C(=O)N[C@@H](Cc1ccc(O)cc1)C(=O)N[C@@H](CO)C(=O)O (H-KYFTGSKDW[NMeR][NMeS]YYS-OH)									Activity [15]: Active; Activity [16]: Active; Lower Capacity Of Activation Is Observed; Activity [17]: Active; Activity [18]: inactive; Activity [19]: Moderate_effect; Activity [20]: Active

Reference: ChEMBL document CHEMBL6134855, “Peptidomimetics Activating the Proteasome: A New Perspective for Parkinson's Treatment” (J Med Chem, 2025)
